Screening data: PubChem, Broad Institute
The list is not random: actives were taken first. Their share in the collection is about 2.2%.
E-sel inducer = E-selectin induction on HUVECs; P16581; HUVEC E-selectin immunofluorescence imaging; normalized: neutral wells 0, TNF-alpha wells 100; activation, % at 7.58 µM; 260,000 tested, 0.37% active;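 active means mean E-selectin-positive cell signal at least 10% of the positive control, reached in at least 60% of replicates, without over 20% cell loss; inconclusive means no rule given, readout overlaps actives, possibly toxicity-flagged; inactive means the rest, including those meeting only one limit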
Target sequence (P16581 whole entry, looked up): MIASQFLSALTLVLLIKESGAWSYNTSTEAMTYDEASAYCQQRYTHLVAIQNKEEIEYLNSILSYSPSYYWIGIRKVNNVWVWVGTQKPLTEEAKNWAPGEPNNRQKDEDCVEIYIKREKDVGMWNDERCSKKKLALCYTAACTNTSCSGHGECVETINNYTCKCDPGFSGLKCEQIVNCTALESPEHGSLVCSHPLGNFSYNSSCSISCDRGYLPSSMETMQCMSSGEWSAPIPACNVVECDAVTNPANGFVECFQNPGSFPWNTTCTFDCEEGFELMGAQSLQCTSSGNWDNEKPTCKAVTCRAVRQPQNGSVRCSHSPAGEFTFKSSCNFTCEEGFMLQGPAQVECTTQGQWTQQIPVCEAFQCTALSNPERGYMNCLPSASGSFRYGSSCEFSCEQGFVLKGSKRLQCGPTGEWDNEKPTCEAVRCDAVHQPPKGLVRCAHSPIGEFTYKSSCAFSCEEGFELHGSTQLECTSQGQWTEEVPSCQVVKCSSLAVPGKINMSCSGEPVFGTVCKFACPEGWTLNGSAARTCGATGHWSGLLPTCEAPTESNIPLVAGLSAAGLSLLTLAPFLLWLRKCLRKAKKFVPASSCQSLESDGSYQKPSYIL
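Test system: HUVEC | Signal: Immunofluorescence imaging | Read-out: Percent E-selectin-positive cells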
DENV2 CPE = DENV2-induced cell death inhibition; DENV2-infected cells, cytopathic effect rescue, plate reader; CPE inhibition, % at 9.99 µM; 350,000 tested, 1.7% active; AID 651640; in the data active means CPE inhibition above about 20%, passing the limit was not always enough; inconclusive means no clear call, values can overlap the other calls; tested in BHK-21 cells;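 further: 0% = median of neutral control wells and 100% = median of positive control wells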
C2C12 statin = suppressors of simvastatin-induced myotoxicity in C2C12 myotubes. ATP luminescence, 48 h; scaled: DMSO 0, geranylgeraniol control 100. 330,000 tested, 0.78% active. rescue of ATP level, % at 7.49 µM;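 active means mean ATP rescue above about 67%, or every replicate alone reaching that limit, limit read from the data, passing the limit was not always enough; inconclusive means no clear call, values can overlap the other calls; inactive means mean under the limit and some replicate under it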;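 further: myotubes were challenged with 10 µM simvastatin during compound exposure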
Active calls of the source: *; ? = inconclusive; . = not tested or not shown; ! = not active in a repeat.

SMILES	E-sel inducer	DENV2 CPE	C2C12 statin
COc1ccc(S(=O)(=O)Nc2ccc3c(c2)CC(=O)N([C@H](C)CO)C[C@@H](C)[C@@H](CN(C)C(=O)NC2CCCCC2)O3)cc1	55*	?	-41
C[C@H]1CN([C@@H](C)CO)S(=O)(=O)c2ccc(C3=CCCCC3)cc2O[C@H]1CN(C)Cc1ccccc1F	.	11	-7
COc1ccc(S(=O)(=O)Nc2ccc3c(c2)C(=O)N([C@@H](C)CO)C[C@@H](C)[C@H](CN(C)Cc2ccc(C(F)(F)F)cc2)O3)cc1	0	-6	62
COc1cc(OC)cc(-c2nnc(SCC(=O)N3CCCc4ccccc43)o2)c1	.	.	108*
C[C@@H]1CCCCO[C@H](CN(C)S(=O)(=O)c2ccc(Cl)cc2)[C@@H](C)CN([C@@H](C)CO)C(=O)c2cc(NC(=O)Nc3ccc(F)cc3)ccc2O1	.	23*	.
Cc1ccccc1-c1ccc2c(c1)O[C@H](CN(C)C(=O)c1ccccn1)[C@@H](C)CN([C@H](C)CO)S2(=O)=O	-3	1	-25
CC(=O)N1CCc2cc(S(=O)(=O)NCCCN3CCN(Cc4ccccc4)CC3)ccc21	.	.	-3
O=C(C[C@@H]1C[C@H]2c3cc(NC(=O)C4CCOCC4)ccc3O[C@H]2[C@@H](CO)O1)NCc1cccc(F)c1	1	8	-5
CC(Cc1ccccc1)N/C=C1\CC(=O)NC1=O (centres undefined)	.	.	80*
O=C(C[C@H]1CC[C@@H]2[C@H](COC[C@H](O)CN2Cc2ccc(Oc3ccccc3)cc2)O1)N1CCCCC1	0	-9	22
CC1CCCCN1Cc1c(O)ccc2c(=O)c(-c3ccc(Br)cc3)coc12 (centres undefined)	40*	-4	-5
CCC1=C2CC[C@H]3C(=O)N(CC)C(=O)[C@H]3[C@H]2[C@@]2(Cc3ccccc3)C(=NCCOC)OC(=O)N2C1=O	0	-2	2
CN1C(=O)c2cc(NC(=O)Cc3cccs3)ccc2OC[C@H]2O[C@@H](CC(=O)NCc3ccc(-c4ccccc4)cc3)CC[C@H]21	2	-1	72*
Cc1ccc(-c2ccc([C@H]3[C@H](CO)N4C(=O)CN(C(=O)Nc5ccc(F)cc5)C[C@@H]34)cc2)cc1	-1	6	.
CCCCc1c(O)nc(SCC(=O)NCC2CCCO2)[nH]c1=O (centres undefined)	.	.	94*
CN(CC(=O)Nc1ccccc1Cl)C(=O)COC(=O)/C=C/c1cccs1	.	-9	0
C[C@@H]1CN([C@@H](C)CO)C(=O)Cc2cc(NS(=O)(=O)c3ccc(F)cc3)ccc2O[C@@H]1CN(C)S(=O)(=O)c1ccc(Cl)cc1	102*	1	25
O=C(C1CC1)N1[C@H](CO)[C@@H]2c3ccccc3NC[C@@H]21	0	.	21
C/C=C/c1cnc2c(c1)C(=O)N([C@H](C)CO)C[C@@H](C)[C@@H](CN(C)C(=O)Nc1ccc(C(F)(F)F)cc1)O2	0	5	25
CN1C(=O)c2cc(NC(=O)c3cccc(F)c3)ccc2OC[C@@H]2O[C@H](CC(=O)NCC3CC3)CC[C@H]21	0	?	.
COc1cccc(CN2CC3(C2)CN(C(=O)Nc2ccc(F)cc2)[C@H](CO)c2c3c3ccc(OC)cc3n2C)c1	0	10	.
CCCNC(=O)N1C[C@@H]2N[C@H](C1)C2c1ccc(-c2ccc(OC)cc2)cc1 (some centres undefined)	0	32*!	.
O=C(CC(F)(F)F)N1C[C@H]2[C@@H](c3ccccc31)[C@@H](CO)N2C(=O)Cc1cccnc1	0	3	-2
CC(C)C1C(=O)N(Cc2cn(CCC3OCCO3)nn2)CCS(=O)(=O)N1Cc1ccc(-c2ccc(Cl)c(Cl)c2)cc1 (centres undefined)	.	25*	-9
CCCN1C[C@H](C)[C@H](OC)CN(C)C(=O)c2cc(NC(=O)c3ccno3)ccc2OC[C@H]1C	0	12	-3
SMILES	E-sel inducer	DENV2 CPE	C2C12 statin
CCC1=C(OC(=O)N(CC)CC)N2C(=O)OC(=NCCOC)[C@]2(Cc2ccccc2)[C@H]2C1=CC[C@H]1C(=O)N(CC)C(=O)[C@H]12	0	21*	-14
COc1ccc(C#Cc2ccc3c(c2)[C@H]2[C@H](CCN2C(=O)C2CC2)[C@@H](CO)N3)cc1	0	17	2
C[C@H](CO)N1C[C@H](C)[C@H](CN(C)C(=O)Nc2ccccc2)Oc2c(NC(=O)Nc3ccccc3)cccc2C1=O	0	-1	-24
O=C(NC[C@@H]1[C@H](c2ccccc2)[C@H](CO)N1CC1CCCC1)C1CC1	1	6	.
O=C(Nc1ccc2c(c1)OCO2)c1cc(C2CC2)on1	0	?	2
CSc1ccc(CCNS(=O)(=O)c2csc(C(N)=O)c2)cc1	.	13	91*
Cc1ccc(S(=O)(=O)N(C)C[C@H]2Oc3c(NC(=O)c4ccncc4)cccc3C(=O)N([C@H](C)CO)C[C@@H]2C)cc1	0	-3	-4
CC1(C)CC(=O)C2=C(C1)NC(=O)NC2c1ccc(Cl)cc1 (centres undefined)	.	23*	14
CCCNC(=O)N1C[C@@H]2N[C@H](C1)C2c1ccc(-c2cccc(OC)c2)cc1 (some centres undefined)	0	2	.
CCCNC(=O)N(C)C[C@H]1Oc2ncc(-c3ccc(F)cc3)cc2C(=O)N([C@@H](C)CO)C[C@H]1C	0	0	-2
C[C@@H]1CN([C@@H](C)CO)C(=O)c2cc(NC(=O)Nc3cccc4ccccc34)ccc2O[C@@H](C)CCCCO[C@H]1CN(C)C(=O)C1CCCCC1	0	22*	.
Cc1noc(C)c1S(=O)(=O)Nc1ccc2c(c1)C(=O)N([C@@H](C)CO)C[C@H](C)[C@H](CN(C)S(=O)(=O)c1ccc(F)cc1)OCCCC[C@H](C)O2	0	15	.
C[C@@H]1CN([C@@H](C)CO)C(=O)c2cccc(NC(=O)Nc3ccc4c(c3)OCO4)c2O[C@H]1CN(C)S(=O)(=O)c1ccc(F)cc1	55*	-6	-10
C[C@H](CO)N1C[C@H](C)[C@@H](CN(C)C(=O)NC2CCCCC2)Oc2ccc(NS(=O)(=O)c3ccccc3)cc2C1=O	49*!	0	-6
Fc1ccc(CSc2nnc(Cc3sc(-c4ccccc4)nc3-c3ccccc3)o2)cc1	.	.	-6
C[C@H](CO)N1C[C@H](C)[C@H](CN(C)S(=O)(=O)c2ccc(Cl)cc2)OCCCC[C@H](C)Oc2ccc(NC(=O)Cc3ccccc3)cc2C1=O	1	-5	.
C[C@H]1CN([C@@H](C)CO)C(=O)Cc2cc(NC(=O)C3CCCCC3)ccc2O[C@H]1CN(C)S(=O)(=O)c1ccc(Cl)cc1	0	1	4
CC(C)NC(=O)CS(=O)(=O)c1ccccc1	.	8	112*
C[C@@H]1CCCCO[C@H](CN(C)C(=O)Nc2ccccc2)[C@@H](C)CN([C@@H](C)CO)C(=O)c2cc(NC(=O)c3ccncc3)ccc2O1	.	-5	.
N#C[C@H]1N[C@@H](CO)[C@@H]1c1ccc(C#CC2CCCC2)cc1	-1	-9	-18
C[C@@H]1CN([C@H](C)CO)C(=O)c2cc(NC(=O)Nc3ccc(F)cc3)ccc2O[C@@H]1CN(C)Cc1ccncc1	-4	4	3
Cc1noc(C)c1S(=O)(=O)Nc1ccc2c(c1)CC(=O)N([C@@H](C)CO)C[C@@H](C)[C@H](CN(C)Cc1ccc(-c3ccccc3)cc1)O2	-1	14	?
COCC(=O)Nc1ccc2c(c1)OC[C@H](C)N(Cc1ccccc1OC)C[C@H](C)[C@H](OC)CN(C)C2=O	0	11	2
Cc1noc(C)c1S(=O)(=O)Nc1ccc2c(c1)C(=O)N([C@@H](C)CO)C[C@H](C)[C@@H](CN(C)Cc1ccc3c(c1)OCO3)O2	-6	-6	29
COc1ccc(NC(=S)N2CCC(C(=O)c3ccc(F)cc3)CC2)cc1	.	37*	43
COC(=O)[C@@]12CCCCN1[C@H](c1ccc(SC3CCCCC3)cc1)[C@H]1C(=O)N(C)C(=O)[C@H]12	0	-1	-10
